Laboratory results as given in ChEMBL document CHEMBL5678818, “Discovery of potent SOS1 inhibitors that block RAS activation via disruption of the RAS-SOS1 interaction” (Proc Natl Acad Sci U S A, 2019).
Calls of active or inactive are those of the source. The calls are words filed in the database; no cut-off is given here.

Legend:
[1] = biological target: Son of sevenless homolog 2 (Homo sapiens, UniProt Q07890); test: (§1) Inhibition of N-terminal His10-tagged wild-type recombinant human SOS2 catalytic domain (564 to 1043 residues) expressed in Escherichia coli assessed as reduction in KRAS G12C mutant activation preincubated for 10 mins with KRAS followed by SOS2 addition measured after 30 mins in presence of EDA-GTP-DY-647P1 by HTRF analysis
[2] = biological target: T1, Son of sevenless homolog 1 (Homo sapiens, UniProt Q07889); test: as §1, with “SOS1” for “SOS2”, “1049” for “1043”
GTPase KRas/RAF1 = GTPase KRas/RAF1 (Homo sapiens, UniProt P01116+P04049); test: Inhibition of N-terminal His10-tagged wild-type recombinant human KRAS (1 to 169 residues) expressed in Escherichia coli/N-terminal GST-tagged recombinant human CRAF RBD (51 to 131 residues) expressed in Escherichia coli protein-protein interaction preincubated for 30 mins with KRAS followed by CRAF RBD addition measured after 60 mins in presence of anti-6His-XL665/GTP by HTRF analysis
Calu-1 [3] = test: Antiproliferative activity against human Calu-1 cells assessed as inhibition of cell viability incubated for 72 hrs by Cell Titer Glo assay; format: functional, cell-based; conditions: Calu-1, 72 h
[4] = biological target: Epidermal growth factor receptor (Homo sapiens, UniProt P00533); test: Inhibition of human EGFR using biotin-aminohexyl-AEEEEYFELVAKKK as substrate preincubated for 15 mins followed by substrate/ATP addition measured after 20 mins by FRET assay
[5] = biological target: T2, Guanine nucleotide exchange factor DBS (Homo sapiens, UniProt O15068); test: Inhibition of human DBS assessed as reduction in CDC42 activation preincubated for 1 min with CDC42 followed by DBS addition measured after 20 mins in presence of EDA-GTP-DY-647P1 by HTRF analysis
T2 sequence (O15068 whole entry): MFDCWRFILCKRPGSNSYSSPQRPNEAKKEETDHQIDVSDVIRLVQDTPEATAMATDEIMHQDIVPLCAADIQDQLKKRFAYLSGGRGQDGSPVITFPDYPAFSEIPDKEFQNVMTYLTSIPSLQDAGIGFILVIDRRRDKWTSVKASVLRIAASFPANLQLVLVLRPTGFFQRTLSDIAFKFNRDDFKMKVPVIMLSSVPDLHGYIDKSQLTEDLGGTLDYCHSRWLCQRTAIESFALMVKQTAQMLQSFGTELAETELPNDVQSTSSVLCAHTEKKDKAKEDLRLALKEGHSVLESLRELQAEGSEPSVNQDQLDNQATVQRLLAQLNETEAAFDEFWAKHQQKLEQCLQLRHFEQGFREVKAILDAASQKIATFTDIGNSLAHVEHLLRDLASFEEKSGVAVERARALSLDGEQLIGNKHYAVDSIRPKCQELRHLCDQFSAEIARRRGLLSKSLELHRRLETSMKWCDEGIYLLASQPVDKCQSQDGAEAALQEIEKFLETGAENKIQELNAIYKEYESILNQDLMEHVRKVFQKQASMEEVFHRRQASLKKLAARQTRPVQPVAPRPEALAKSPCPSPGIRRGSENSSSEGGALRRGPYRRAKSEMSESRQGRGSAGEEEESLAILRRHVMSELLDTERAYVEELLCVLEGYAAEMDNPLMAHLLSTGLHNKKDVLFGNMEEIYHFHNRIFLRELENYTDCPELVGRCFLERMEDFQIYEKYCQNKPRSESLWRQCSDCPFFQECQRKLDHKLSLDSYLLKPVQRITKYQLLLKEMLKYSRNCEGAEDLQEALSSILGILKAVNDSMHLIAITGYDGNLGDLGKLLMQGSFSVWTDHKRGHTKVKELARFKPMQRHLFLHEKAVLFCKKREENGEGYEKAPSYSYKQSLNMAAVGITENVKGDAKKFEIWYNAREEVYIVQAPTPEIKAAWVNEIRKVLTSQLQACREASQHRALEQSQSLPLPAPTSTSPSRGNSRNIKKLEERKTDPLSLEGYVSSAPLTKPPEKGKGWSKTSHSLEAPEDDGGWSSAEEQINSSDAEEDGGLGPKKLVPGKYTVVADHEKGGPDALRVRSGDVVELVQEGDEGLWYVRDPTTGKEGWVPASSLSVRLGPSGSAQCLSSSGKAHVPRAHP

[6] = biological target: T3, Son of sevenless homolog 1 (Homo sapiens, UniProt Q07889); test: Inhibition of SOS1 in human Calu-1 cells assessed as reduction in RAS activation pretreated for 30 mins followed by EGF stimulation for 3 mins by G-LISA analysis; format: cell-based
T3 sequence (Q07889 whole entry): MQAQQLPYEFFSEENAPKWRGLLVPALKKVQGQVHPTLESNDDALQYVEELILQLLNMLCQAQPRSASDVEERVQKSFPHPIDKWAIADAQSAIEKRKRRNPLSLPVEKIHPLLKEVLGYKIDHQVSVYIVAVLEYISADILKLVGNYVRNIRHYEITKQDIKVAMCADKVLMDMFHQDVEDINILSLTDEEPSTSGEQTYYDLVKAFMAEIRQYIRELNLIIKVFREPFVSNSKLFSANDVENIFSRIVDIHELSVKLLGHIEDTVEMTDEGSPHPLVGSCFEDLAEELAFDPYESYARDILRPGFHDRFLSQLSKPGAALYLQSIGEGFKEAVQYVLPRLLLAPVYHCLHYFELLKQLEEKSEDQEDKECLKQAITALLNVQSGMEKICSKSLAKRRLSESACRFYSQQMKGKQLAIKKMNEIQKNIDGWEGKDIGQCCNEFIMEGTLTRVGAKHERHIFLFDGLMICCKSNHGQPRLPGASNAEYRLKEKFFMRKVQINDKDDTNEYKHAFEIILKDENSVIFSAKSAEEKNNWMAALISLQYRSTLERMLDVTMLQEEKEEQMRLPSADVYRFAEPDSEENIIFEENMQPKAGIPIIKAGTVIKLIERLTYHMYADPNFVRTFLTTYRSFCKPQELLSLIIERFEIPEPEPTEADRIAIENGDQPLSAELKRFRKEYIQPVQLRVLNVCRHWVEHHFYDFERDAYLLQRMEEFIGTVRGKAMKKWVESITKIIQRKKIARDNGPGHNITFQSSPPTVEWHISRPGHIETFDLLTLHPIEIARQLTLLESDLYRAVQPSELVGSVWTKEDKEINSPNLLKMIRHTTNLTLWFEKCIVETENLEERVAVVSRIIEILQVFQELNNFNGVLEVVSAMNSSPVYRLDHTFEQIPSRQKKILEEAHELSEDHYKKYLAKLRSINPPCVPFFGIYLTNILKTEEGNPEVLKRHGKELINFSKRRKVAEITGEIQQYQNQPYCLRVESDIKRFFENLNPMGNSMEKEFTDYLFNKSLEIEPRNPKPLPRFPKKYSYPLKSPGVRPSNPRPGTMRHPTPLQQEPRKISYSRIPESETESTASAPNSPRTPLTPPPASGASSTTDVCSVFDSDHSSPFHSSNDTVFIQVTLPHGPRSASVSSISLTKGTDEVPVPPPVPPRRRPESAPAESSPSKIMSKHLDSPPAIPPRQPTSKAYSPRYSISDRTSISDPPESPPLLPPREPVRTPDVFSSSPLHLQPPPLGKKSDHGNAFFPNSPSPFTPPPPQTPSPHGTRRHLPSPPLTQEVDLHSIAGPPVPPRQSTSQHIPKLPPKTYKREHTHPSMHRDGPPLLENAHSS

[7] = biological target: T1, Son of sevenless homolog 1; test: as §1, with “human SOS1” for “human SOS2”, “to 1049” for “to 1043”, “for 2” for “for 10”, “by SOS1” for “by SOS2”, “after 20” for “after 30”
[8] = biological target: T3, Son of sevenless homolog 1; test: Inhibition of SOS1 in human Calu-1 cells assessed as reduction in pERK level incubated for 24 hrs by HTRF analysis; format: cell-based
[9] = biological target: T3, Son of sevenless homolog 1; test: Inhibition of SOS1 in human HeLa cells assessed as reduction in RAS activation pretreated for 30 mins followed by EGF stimulation for 3 mins by G-LISA analysis; format: cell-based
[10] = biological target: T3, Son of sevenless homolog 1; test: Inhibition of SOS1 in human MOLM-13 cells assessed as reduction in pERK level incubated for 60 mins by HTRF analysis; format: cell-based
[11] = biological target: T3, Son of sevenless homolog 1; test: Inhibition of N-terminal His10-tagged wild-type recombinant human SOS1 catalytic domain (564 to 1049 residues) expressed in Escherichia coli assessed as reduction in wild-type KRAS activation preincubated for 10 mins with KRAS followed by SOS1 addition measured after 30 mins in presence of EDA-GTP-DY-647P1 by HTRF analysis
GTPase KRas = GTPase KRas (Homo sapiens, UniProt P01116, G12C); test: Inhibition of N-terminal GST-tagged recombinant human KRAS G12C mutant (1 to 169 residues) expressed in Escherichia coli assessed as reduction in intrinsic GTP exchange preincubated for 10 mins with KRAS followed by SOS1 addition measured after 30 mins in presence of EDA-GTP-DY-647P1 by HTRF analysis
[12] = biological target: T3, Son of sevenless homolog 1; test: Inhibition of SOS1 in human K562 cells assessed as reduction in pERK level incubated for 60 mins by HTRF analysis; format: cell-based
SOS1-KRAS = SOS1-KRAS (Homo sapiens, UniProt Q07889); test: Inhibition of N-terminal GST-tagged recombinant human KRAS G12C mutant (1 to 169 residues) expressed in Escherichia coli/N-terminal His10-tagged wild-type recombinant human SOS1 catalytic domain (564 to 1049 residues) expressed in Escherichia coli protein-protein interaction preincubated for 2 mins with KRAS followed by SOS1 addition measured after 60 mins in presence of anti-6His-XL665 by HTRF analysis
K562 [13] = test: Effect on total ERK level in human K562 cells incubated for 60 mins by HTRF analysis; format: functional, cell-based
Outline: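 K-562 cells (wild-type KRAS) were sourced from ATCC. Cells were incubated with compound for 60 min, and total ERK was quantified alongside pERK.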

[14] = biological target: T4, Son of sevenless homolog 1 (Homo sapiens) (UniProt Q07889); test: Stabilization of N-terminal His10-tagged wild-type recombinant human SOS1 catalytic domain (564 to 1049 residues) expressed in Escherichia coli assessed as change in melting temperature at 100 uM with heating from 25 to 85 degreeC by thermal shift assay
T4 sequence (whole entry): T3 sequence (Q07889 whole entry)

KG-1 = test: Antiproliferative activity against human KG-1 cells assessed as inhibition of cell viability incubated for 72 hrs by Cell Titer Glo assay; format: functional, cell-based
Calu-1 [15] = test: Effect on total ERK level in human Calu-1 cells incubated for 24 hrs by HTRF analysis; format: functional, cell-based
Outline: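 Calu-1 cells carry two KRAS G12C alleles and were sourced from CLS. Total and pERK levels were both analyzed after compound treatment.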

THP-1 = test: Antiproliferative activity against human THP-1 cells assessed as inhibition of cell viability incubated for 72 hrs by Cell Titer Glo assay; format: functional, cell-based
K562 [16] = test: Antiproliferative activity against human K562 cells assessed as inhibition of cell viability incubated for 72 hrs by Cell Titer Glo assay; format: functional, cell-based; conditions: K562, 72 h
Outline: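 K-562 cells (wild-type KRAS, sourced from ATCC) were tested for antiproliferative response.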

[17] = biological target: GTPase KRas (Homo sapiens) (UniProt P01116); test: Stabilization of N-terminal His10-tagged wild-type recombinant human KRAS (1 to 169 residues) expressed in Escherichia coli assessed as change in melting temperature at 100 uM with heating from 25 to 85 degreeC by thermal shift assay
[18] = tested on: GTPase KRas (Homo sapiens), P01116 [G12C]; test: Stabilization of N-terminal GST-tagged recombinant human KRAS G12C mutant (1 to 169 residues) expressed in Escherichia coli assessed as change in melting temperature at 100 uM with heating from 25 to 85 degreeC by thermal shift assay
NCI-H358 = test: Antiproliferative activity against human NCI-H358 cells assessed as inhibition of cell viability incubated for 72 hrs by Cell Titer Glo assay; format: functional, cell-based; conditions: NCI-H358, 72 h
Outline: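 NCI-H358 cells (KRAS G12C mutant) were sourced from ATCC.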

## COc1cc2nc(C)nc(NC(C)c3ccc(-c4cnc5n4CCC5)s3)c2cc1OC (stereo not drawn)
[1]
  IC50: > 20 µM
[2]
  IC50: 0.93 µM
GTPase KRas/RAF1
  IC50: > 20 µM
Calu-1 [3]
  IC50: 0.87 µM
[4]
  IC50: > 20 µM
[5]
  IC50: > 20 µM
[6]
  IC50: 2 µM
[7]
  IC50: 0.65 µM
[8]
  IC50: 4.46 µM
[9]
  IC50: 5.34 µM
[10]
  IC50: 0.45 µM
[11]
  IC50: 0.55 µM
GTPase KRas
  IC50: > 20 µM
[12]
  IC50: 1.16 µM
SOS1-KRAS
  IC50: 0.4 µM

## CNCc1ccccc1-c1csc(C(C)Nc2nc(C)nc3cc(OC)c(OC)cc23)c1 (stereo not drawn)
[1]
  IC50: > 20 µM
K562 [13]
  Activity: inactive
Calu-1 [3]
  IC50: 2.05 µM
[4]
  IC50: > 20 µM
[5]
  IC50: > 20 µM
[14]
  ΔTm: 2.96 °C
KG-1
  Activity: Active
Calu-1 [15]
  Activity: inactive
THP-1
  Activity: Active
K562 [16]
  IC50: 1.1 µM
[17]
  ΔTm: -0.67 °C
[18]
  ΔTm: -0.57 °C
NCI-H358
  IC50: 2.66 µM
